Rows were chosen to be rich in hits. Some 2.1% of all compounds tested hit in one or more screens of this group.
Hck-Nef inh: inhibitors of human Hck kinase activated by Nef. P08631. Recombinant Hck-YEEI plus Nef, Z-Lyte FRET kinase assay. inhibition, % at 20 µM. hit rate 0.68% among 220,000. AID 463187;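 active = Hck-Nef kinase inhibition above about 50%, limit read from the data; inactive = inhibition below that limit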;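 note: 0% = DMSO with Hck plus Nef and 100% = Hck alone without Nef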
RanGTP-Impb inh: disruptors of Ran-importin-beta complex formation – biochemical, FRET, CFP-Ran, YFP-importin-beta, homogeneous, primary screen. cell-free CFP-Ran/YFP-importin-beta FRET ratio. inhibition, % (concentration not given with the values). hit rate 1.1% among 300,000. AID 2216;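 active = more than half of the replicate wells show a fall in the fluorescence ratio signal beyond about 16%, limit read from the data, passing the limit was not always enough; inconclusive = exactly half of the replicate wells pass the set limit; inactive = fewer than half of replicates pass the limit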;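 note: 0% = DMSO wells and 100% = Ran loaded with GDP instead of GTP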
TbHK1 inh: T. brucei hexokinase 1 inhibition | hit rate 0.11% among 220,000 | inhibition, % at 10 µM | recombinant TbHK1, G6PDH-coupled NADH A340 | AID 1430;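 active = inhibition of 50% or more in the single-dose primary screen; inactive = inhibition below 50%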
p97 ATPase inh: blocks human p97 ATPase activity; recombinant p97 ATPase, Kinase-Glo ATP luminescence, 3 h; P55072; hit rate 0.42% among 220,000; inhibition, % at 8 µM; AID 1481; in the data active = inhibition above about 15%;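 note: 0% = DMSO vehicle and 100% = wells lacking enzyme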
Target sequence (P55072 whole entry, looked up): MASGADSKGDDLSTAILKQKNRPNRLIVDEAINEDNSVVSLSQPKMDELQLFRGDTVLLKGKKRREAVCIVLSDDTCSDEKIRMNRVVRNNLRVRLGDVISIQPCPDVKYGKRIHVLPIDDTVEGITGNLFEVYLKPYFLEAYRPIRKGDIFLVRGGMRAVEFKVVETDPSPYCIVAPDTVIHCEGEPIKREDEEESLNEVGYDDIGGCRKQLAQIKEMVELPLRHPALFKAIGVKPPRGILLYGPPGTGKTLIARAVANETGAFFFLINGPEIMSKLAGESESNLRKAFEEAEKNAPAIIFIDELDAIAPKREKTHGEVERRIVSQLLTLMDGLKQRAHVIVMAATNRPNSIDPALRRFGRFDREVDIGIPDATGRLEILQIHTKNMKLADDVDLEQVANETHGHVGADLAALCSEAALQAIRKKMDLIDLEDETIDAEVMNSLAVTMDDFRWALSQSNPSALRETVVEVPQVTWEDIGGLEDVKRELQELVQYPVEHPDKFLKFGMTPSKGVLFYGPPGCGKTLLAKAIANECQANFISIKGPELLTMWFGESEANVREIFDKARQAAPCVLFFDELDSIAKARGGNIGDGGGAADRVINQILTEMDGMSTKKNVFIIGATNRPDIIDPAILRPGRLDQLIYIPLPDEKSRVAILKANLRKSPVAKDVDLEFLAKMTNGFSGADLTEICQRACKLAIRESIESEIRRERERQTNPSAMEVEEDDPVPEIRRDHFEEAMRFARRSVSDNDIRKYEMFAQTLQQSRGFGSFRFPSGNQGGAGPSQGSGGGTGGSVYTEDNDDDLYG
Runt-CBFb FRET: inhibitors of human RUNX1 Runt domain binding to CBFb. Q01196+Q13951. Cerulean-Runt/Venus-CBFb FRET ratio 530/480, 1 h. inhibition, % at 20 µM. hit rate 0.46% among 220,000. AID 1496;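 active = inhibition over about 50% at 20 µM in the single-dose screen, limit read from the data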;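 note: 0% = DMSO wells and 100% = excess unlabeled CBFb competitor control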
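Assay system: Cerulean-Runt domain fusion protein, energy donor; Signal: fluorescence energy transfer, 422 nm excitation, 530/480 nm emission; Timing: 1 h compound exposure, room temperature; Control set: unlabeled CBFb; Medium: Tris buffer pH 7.5 with salts and BSA; Compound: single test concentration of 20 µM, 1% DMSO final; Probe or stimulus: Venus-CBFb 100 nM.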
Runt-SMMHC FRET: inhibitors of human RUNX1 Runt domain binding to CBFb-SMMHC. inhibition, % at 20 µM. hit rate 0.74% among 220,000. AID 1434. Cerulean-Runt/Venus-CBFb-SMMHC FRET ratio 530/480, 1 h. Q01196+Q13951;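 active = mean inhibition across duplicate retests at 20 µM reaching about 50%, limit read from the data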;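 note: 0% = DMSO wells and 100% = wells with excess untagged CBFb-SMMHC; inhibitors lower the FRET ratio by blocking Runt binding to CBFb-SMMHC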
Hck-Nef confirm: Hck-Nef kinase inhibition, confirmation; shares compounds with Hck-Nef inh; Recombinant Hck-YEEI:Nef, Z-Lyte FRET kinase assay; calls only at 10 µM; hit rate 28% among 1,300; AID 463188;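 active = average inhibition of at least 50%, with Z-scores no higher than 3 in both the phospho-tyrosine peptide and fluorescence counterscreens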
* marks the source's active call; other numbers are inactive results.

For O=C(Nc1ccccc1)Nc1snnc1C(=O)Nc1cccc(O)c1 the results were Hck-Nef inh 60*, RanGTP-Impb inh 5, TbHK1 inh -3, p97 ATPase inh 10, Runt-CBFb FRET -1, Runt-SMMHC FRET -11 and Hck-Nef confirm active.
O=C(NCCC1=CCCCC1)c1cc(-c2ccccn2)nc2ccccc12 was read as Hck-Nef inh 60*, RanGTP-Impb inh 4, TbHK1 inh -5, p97 ATPase inh 6, Runt-CBFb FRET 0, Runt-SMMHC FRET 1 and Hck-Nef confirm inactive.
`Cc1cc(SCNC(=O)c2ccccc2)nc(C(C)C)n1` gave Hck-Nef inh 25, RanGTP-Impb inh inconclusive, TbHK1 inh -8, p97 ATPase inh -2, Runt-CBFb FRET 43 and Runt-SMMHC FRET 16.
Screening Fc1ccc(CN2C3=NCCN3c3ccccc32)cc1 returned Hck-Nef inh -2, RanGTP-Impb inh 0, TbHK1 inh 5, p97 ATPase inh 4, Runt-CBFb FRET 1 and Runt-SMMHC FRET 0.
N#Cc1ccc(Cl)cc1NC(=O)CSc1nc2nc(-c3cccs3)cc(C(F)(F)F)c2c(=O)[nH]1 was read as Hck-Nef inh 67*, RanGTP-Impb inh 4, TbHK1 inh -40, p97 ATPase inh 6, Runt-CBFb FRET -2, Runt-SMMHC FRET 2 and Hck-Nef confirm inactive.
O=C1/C(=C\c2ccco2)SC(=S)N1C1CCS(=O)(=O)C1 (configuration not stated) was read as Hck-Nef inh 69*, RanGTP-Impb inh -2, TbHK1 inh -19, p97 ATPase inh 9, Runt-CBFb FRET 30, Runt-SMMHC FRET -2 and Hck-Nef confirm inactive.
Screening Cc1cccc(NC(=O)c2cc3c(=O)n4ccccc4nc3s2)c1 returned RanGTP-Impb inh -26.
Screening CCCNC(=O)c1c(NC(=O)C2COc3ccccc3O2)sc2c1CCCC2 (configuration not stated) returned Hck-Nef inh 2, RanGTP-Impb inh 5, TbHK1 inh 10, p97 ATPase inh -4, Runt-CBFb FRET -2 and Runt-SMMHC FRET 3.
CSc1nc(O)c(N=Nc2ccc(F)cc2F)c(=O)[nH]1 was read as RanGTP-Impb inh -2.
`COc1cc2c(cc1OC)C(c1ccc([N+](=O)[O-])cc1)NC(=O)C2` (configuration not stated) gave RanGTP-Impb inh -1.
For Cc1cc(/C=N/Nc2ccc([N+](=O)[O-])cn2)c(C)n1-c1ccccc1 the results were Hck-Nef inh 0, RanGTP-Impb inh -2, TbHK1 inh -4, p97 ATPase inh 1, Runt-CBFb FRET -5 and Runt-SMMHC FRET -9.
Screening O=C(/C=C\c1ccco1)NC(=S)Nc1ccccc1O returned Hck-Nef inh 59*, RanGTP-Impb inh 2, TbHK1 inh -2, p97 ATPase inh 9, Runt-CBFb FRET -6, Runt-SMMHC FRET -10 and Hck-Nef confirm inactive.
`N/C(=N\N=C\c1ccnc2ccccc12)SC1CC(=O)N(c2ccc(Br)cc2)C1=O` (configuration not stated) gave Hck-Nef inh 66*, RanGTP-Impb inh -4, TbHK1 inh 11, p97 ATPase inh 3, Runt-CBFb FRET -5, Runt-SMMHC FRET -7 and Hck-Nef confirm active.
`Cc1ccc(C)c(S(=O)(=O)N2CCCC2CNC(=O)C(=O)NCc2ccccn2)c1` (configuration not stated) gave RanGTP-Impb inh 5.
Cc1c(Cl)cccc1NS(=O)(=O)c1ccc2c(c1)C1C=CCC1C(c1ccc(C(=O)O)cc1)N2 (configuration not stated) was read as Hck-Nef inh 63*, TbHK1 inh 52*, p97 ATPase inh 36*, Runt-CBFb FRET -21, Runt-SMMHC FRET -131 and Hck-Nef confirm active.
N#C/C(=C\c1ccc(-c2cccc([N+](=O)[O-])c2)o1)C(=O)Nc1nc(-c2cccs2)cs1 was read as Hck-Nef inh 75*, RanGTP-Impb inh -2, TbHK1 inh 1, p97 ATPase inh 3, Runt-CBFb FRET -2, Runt-SMMHC FRET -15 and Hck-Nef confirm active.
COc1ccc(/C=C(/NC(=O)c2ccc(C)cc2)C(=O)N2CCCC2)cc1OC was read as RanGTP-Impb inh 4.
CCOC(=O)c1nnn2c1nc(Nc1cccc(C(F)(F)F)c1)c1ccccc12 was read as Hck-Nef inh 66*, RanGTP-Impb inh 4, TbHK1 inh -6, p97 ATPase inh 4, Runt-CBFb FRET -2, Runt-SMMHC FRET -1 and Hck-Nef confirm inactive.
Screening CCOC(=O)c1cc2c(=O)n3cccc(C)c3nc2n(CC(C)C)c1=NC(=O)c1ccco1 returned Hck-Nef inh active, RanGTP-Impb inh 164*, TbHK1 inh -15, p97 ATPase inh 4, Runt-CBFb FRET 10, Runt-SMMHC FRET 88* and Hck-Nef confirm inactive.
`COc1cc2ncnc(NCc3ccc(C)o3)c2cc1OC` gave Hck-Nef inh 78*, RanGTP-Impb inh 3, TbHK1 inh -2, p97 ATPase inh 2, Runt-CBFb FRET 13, Runt-SMMHC FRET 9 and Hck-Nef confirm inactive.
Screening COc1ccc(-c2oc3ncnc(NCCN4CCOCC4)c3c2-c2ccc(OC)cc2)cc1 returned Hck-Nef inh 66*, RanGTP-Impb inh inconclusive, TbHK1 inh -23, p97 ATPase inh 0, Runt-CBFb FRET -3, Runt-SMMHC FRET -2 and Hck-Nef confirm active.
`COc1ccc(CNC(=O)C(=O)NCC2OCCCN2S(=O)(=O)c2cccs2)cc1` (configuration not stated) gave RanGTP-Impb inh 7.
For O=C(NCCc1ccccc1Cl)c1ccc2nc3ccccc3c(=O)n2c1 the results were RanGTP-Impb inh 7.
For COc1ccc(N2CCN(S(=O)(=O)c3ccc(OC)c(C(=O)N4CCOCC4)c3)CC2)cc1 the results were RanGTP-Impb inh 4.
`COc1cc(=O)n(C)c2ccccc12` gave Hck-Nef inh 2, RanGTP-Impb inh 3, TbHK1 inh -14, p97 ATPase inh 5, Runt-CBFb FRET 2 and Runt-SMMHC FRET 5.
N#Cc1c(N)nc2c3c(sc(=N)c2c1N)NC(=O)CC3c1ccccc1 (configuration not stated) was read as Hck-Nef inh 10, RanGTP-Impb inh 119*, TbHK1 inh 1, p97 ATPase inh 6, Runt-CBFb FRET 23 and Runt-SMMHC FRET 40.
COc1ccc(-n2nc3c(c2NC(=O)c2ccccc2S(=O)(=O)C(F)F)CS(=O)(=O)C3)cc1 was read as RanGTP-Impb inh 0.
For O=C(NC(=S)Nc1ccc(Cc2ccncc2)cc1)c1ccc(F)cc1 the results were Hck-Nef inh 68*, RanGTP-Impb inh 2, TbHK1 inh 5, p97 ATPase inh 1, Runt-CBFb FRET -2, Runt-SMMHC FRET -2 and Hck-Nef confirm inactive.
